Here are results for three compounds from ChEMBL document CHEMBL4725498, “Synthesis and Biological Evaluations of Electrophilic Steroids Inspired by the Taccalonolides” (ACS Med Chem Lett, 2020).

For data set [1], the system named is HeLa. Put plainly: Cytotoxicity against human HeLa cells assessed as reduction in cell viability measured after 48 hrs by sulforhodamine B assay. Type of data set: functional. As to conditions: read-out: LC50 (the source's name). The procedure, abridged:
(§1)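 HeLa cells exposed to compound for 48 h, then growth measured by sulforhodamine B (SRB) staining. GI50 (50% growth inhibition), TGI (total growth inhibition) and LC50 (50% cytotoxicity) were read from concentration–response data. Values are average ± SEM, n = 3–5.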

Data set [2] relates to HeLa. Put plainly: Antiproliferative activity against human HeLa cells assessed as growth inhibition measured after 48 hrs by sulforhodamine B assay. Type of data set: functional. The method, boiled down: as §1
In general terms: The SRB assay estimates cell density from bound dye.

The subject of the next data set is HCC1937. Put plainly: Cytotoxicity against human HCC1937 cells assessed as reduction in cell viability measured after 48 hrs by sulforhodamine B assay. Type of data set: functional. The following applies: read-out: LC50 (the source's name). The procedure, abridged:
(§2)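 Breast lines were tested in a 48 h SRB assay: four molecularly diverse triple-negative lines plus nontumorigenic MCF 10A, with MCF 10A tested up to 50 μM. LC50 values came from concentration–response curves. Complete cytotoxicity was taken as the concentration giving full cell kill after 48 h incubation.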

A further data set concerns MDA-MB-231. The data set is described as follows: Cytotoxicity against human MDA-MB-231 cells assessed as reduction in cell viability measured after 48 hrs by sulforhodamine B assay. It counts as functional. The procedure, abridged: as §2
The subject of data set [3] is BT-549. Put plainly: Cytotoxicity against human BT-549 cells assessed as reduction in cell viability measured after 48 hrs by sulforhodamine B assay. It counts as functional. The following applies: read-out: LC50 (the source's name). The method, boiled down: as §2
Data set [4] is filed under the species Sus scrofa. Put plainly: Inhibition of porcine brain tubulin polymerization assessed as reduction in rate and extent of tubulin polymerization at 20 uM by turbidimetric assay. The procedure, abridged: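 Purified porcine brain tubulin (20 μM) was incubated with 20 μM compound or DMSO vehicle. Polymerization was monitored turbidimetrically after shift to 37 °C.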

The test system of a further data set is MDA-MB-453. Put plainly: Cytotoxicity against human MDA-MB-453 cells assessed as reduction in cell viability measured after 48 hrs by sulforhodamine B assay. Type of data set: functional. The method, boiled down: as §2
For the next data set, the system named is MCF-10A. The data set is described as follows: Cytotoxicity against human MCF10A cells assessed as reduction in cell viability measured after 48 hrs by sulforhodamine B assay. Type of data set: cell-based. The method, boiled down: as §2
Data set [5] in a line: Selectivity index, ratio of LC50 for human HeLa cells to LC50 for human HCC1937 cells measured after 48 hrs by sulforhodamine B assay. Type of data set: functional.
Data set [6] deals with SK-OV-3. Put plainly: Antiproliferative activity against human SKOV3 cells assessed as reduction in cell growth at 0.01 to 10 uM incubated for 48 hrs by SRB assay. Type of data set: functional, cell-based. The following applies: dose microM 0.01-10, time 48.0 hrs.
In data set [7] the test system is SK-OV-3. The data set is described as follows: Antiproliferative activity against human SKOV3-M6/6 cells assessed as reduction in cell growth at 0.01 to 10 uM incubated for 48 hrs by SRB assay. As to conditions: dose microM 0.01-10, time 48.0 hrs. Type of data set: functional, cell-based.
A further data set deals with OVCAR-5. Put plainly: Antiproliferative activity against human OVCAR-5 cells assessed as reduction in cell growth at 0.01 to 10 uM incubated for 48 hrs by SRB assay. The following applies: dose microM 0.01-10, time 48.0 hrs. It counts as functional, cell-based.
For the next data set, the system named is ES2. The data set is described as follows: Antiproliferative activity against human ES-2 cells assessed as reduction in cell growth at 0.01 to 10 uM incubated for 48 hrs by SRB assay. Type of data set: functional, cell-based. The following applies: dose microM 0.01-10, time 48.0 hrs.
In data set [8] the test system is HeLa. Put plainly: Inhibition of colony formation in human HeLa cells at 1.4 uM treated for 8 hrs followed by compound washout and measured after 11 days by crystal violet staining based assay. It counts as functional. The method, boiled down:
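HeLa cells were treated for 8 h with 1.4 μM compound or EtOH vehicle, then the drug was washed out. Colonies were scored 11 days after removal. Groups were compared with vehicle by 1-way ANOVA with Dunnett's post hoc test.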

A short description of data set [9]: Selectivity ratio of antiproliferative activity against human SKOV3-M6/6 cells transfected with MDR1 to antiproliferative activity against human SKOV3 cells measured after 48 hrs by sulforhodamine B assay. It counts as functional.
Data set [10] has as its system HeLa. The data set is described as follows: Antiproliferative activity against human HeLa cells assessed as reduction in cell viability incubated for 8 hrs by sulforhodamine B assay. It counts as functional. As to conditions: read-out: LC50 (the source's name).
For data set [11], the system named is HeLa. The data set is described as follows: Antiproliferative activity against human HeLa cells assessed as reduction in cell growth incubated for 8 hrs by trypan blue exclusion assay. It counts as functional, cell-based. The procedure, abridged: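 HeLa viability was followed during the first 8 h of treatment by trypan blue exclusion.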
In data set [12] the target is T1, Tubulin (Homo sapiens) (UniProt P68371+Q9H4B7+P0DPH7+P68366+Q13509+Q71U36+P04350+Q3ZCM7+P07437+P68363+Q9BQE3+Q6PEY2+Q13885+Q9BVA1+Q9BUF5). The data set is described as follows: Induction of microtubule stabilization in human BT-549 cells assessed as bundling of microtubule network at 1 microM incubated for 6 hrs by indirect immunofluorescence assay. Type of data set: cell-based. The procedure, abridged:
(§3)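 BT-549 cells were treated for 6 h with compound or DMSO vehicle. Microtubules were then visualised by immunofluorescence with a β-tubulin antibody, scoring microtubule loss or bundling.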

In data set [13] the target is T1, Tubulin (Homo sapiens). The data set is described as follows: Induction of microtubule destabilization in human BT-549 cells assessed as loss of microtubule network at 100 nM incubated for 6 hrs by indirect immunofluorescence assay. It counts as cell-based. The method, boiled down: as §3
For data set [14], the species on record is Sus scrofa. Put plainly: Inhibition of porcine brain tubulin polymerization assessed as reduction in rate and extent of tubulin polymerization at 5 to 10 uM by turbidimetric assay. The following applies: dose microM 5-10. The procedure, abridged: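 Purified porcine brain tubulin (20 μM) was incubated with a range of compound concentrations. Polymerization was monitored turbidimetrically after shift to 37 °C.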

Data set [15] concerns BT-549. Put plainly: Cytotoxicity against human BT-549 cells assessed as concentration required for complete reduction in cell viability incubated for 48 hrs by sulforhodamine B assay. Type of data set: functional. The method, boiled down:
as §2

Calls of active or inactive are those of the source. The calls are words filed in the database; no cut-off is given here.

As a reminder, the GI50 is the concentration giving 50% growth inhibition. A word on the TGI: it is the concentration at which net growth stops. The term inhibition denotes the relative decrease from the control value, in per cent. Broadly, the LC50 is the concentration that kills 50% of the test population.

In the case of `C[C@]12C[C@H]3O[C@H]3C[C@@H]1CC[C@H]1[C@@H]3[C@@H]4O[C@@H]4C(=O)[C@@]3(C)CC[C@@H]12`, the CC50 with HeLa [1] is 1.09 µM; in the data set with HCC1937, 0.47 µM; with BT-549 [3], 1.07 µM; with HeLa [10], 1.4 µM. The GI50 in the data set with HeLa [2] came out at 0.52 µM. The TGI in the data set with HeLa [2] amounted to 0.74 µM. The figures for the LC50 (concentration killing 50% of cells) in the data set on MDA-MB-231 and in the data set with MDA-MB-453 were 2.5 µM and 0.74 µM, respectively. Besides, the inhibition entry in the data set filed under Sus scrofa [4] is “inactive”. The LC50 in the data set on MCF-10A was greater than 50 µM. Moreover, in data set [5], the RatioLC50 came to 2. In addition, the outcome with SK-OV-3 [6], in the data set on SK-OV-3 [7], in the data set on OVCAR-5 and in the data set on ES2 was Active. This compound came in with an inhibition at 1.4 µM in the data set on HeLa [8] of 100%. In [9], the Ratio worked out at 5. Besides, the outcome in the data set on HeLa [11] was inactive.

On to `CC(=O)O[C@H]1C(=O)[C@@]2(C)[C@H]([C@H](OC(=O)c3ccccc3)[C@]3(O)C[C@H](OC(=O)[C@H](O)[C@@H](NC(=O)c4ccccc4)c4ccccc4)C(C)=C1C3(C)C)[C@]1(OC(C)=O)CO[C@@H]1C[C@@H]2O` [PACLITAXEL], for which the result with SK-OV-3 [6], in the data set with SK-OV-3 [7], in the data set with OVCAR-5, with ES2 and on Tubulin (Homo sapiens) [12] was Active. The Ratio in data set [9] is 25.

In the case of `C[C@]12CC=CC[C@@H]1CC[C@@H]1[C@@H]2CC[C@]2(C)C(=O)C=C[C@@H]12`, the CC50 in the data set with HeLa [1] is 1.07 µM; in the data set with HCC1937, 1.39 µM; with MDA-MB-231 (read-out: LC50 (the source's name)), 1.92 µM; in the data set with BT-549 [3], 0.61 µM. Also, in the data set with HeLa [2], the GI50 was determined as 0.47 µM. In the data set on HeLa [2], the TGI was 0.72 µM. The inhibition entry in the data set filed under Sus scrofa [4] was “Active”. For the same compound, the result at Tubulin (Homo sapiens) [13] and on Tubulin (Homo sapiens) [12] was inactive. In the data set filed under Sus scrofa [14], the inhibition entry is “Dose-dependent effect”. The CC100 in the data set with BT-549 [15] was determined as 1 µM.
